Results of several laboratories.
Cell line: MV4-11
Observed: cell growth or viability

SMILES	method	time	measurement	value
CN(C)CCNC(=O)c1ccc(-c2nc3ccc4[nH]ncc4c3c3c2COCC3)cc1	resazurin	72 h	GI50	291 nM
Cc1cc2c(C(N)=O)cccc2n1-c1nc2c(c(NCc3ccccc3)n1)CCCN2	–	72 h	IC50	300 nM
COc1cc(-c2cc(C(C)=O)n3ccccc23)c(OC)cc1Cn1ccnc1	ATP luminescence	–	IC50	70 nM
Cc1sc2c(c1C)C(c1ccc(Cl)cc1)=N[C@@H](CC(=O)NCCCCNC(=O)COc1cccc3c1C(=O)N(C1CCC(=O)NC1=O)C3=O)c1nnc(C)n1-2 (stereo partly drawn)	CCK-8	72 h	IC50	520 nM
O=C(NO)c1ccc(Cn2cnc3c(Nc4ccc(Cl)cc4)ncnc32)cc1	MTT	72 h	IC50	60 nM
Cc1n[nH]c2ccc3nc(-c4ccc(C(=O)NCCN(C)C)cc4)c4c(c3c12)CCC(C)(C)C4	resazurin	72 h	GI50	223 nM
c1cc(-c2cc3ncc(OCC4CCNCC4)nc3cc2-c2cccc(N3CCCCC3)c2)cc(N2CCCCC2)c1	XTT	7 days	EC50	1400 nM
Nc1ccccc1NC(=O)c1ccc(Cn2cnc3c(Nc4ccc(Cl)cc4)ncnc32)cc1	MTT	72 h	IC50	590 nM
c1ccc(Oc2ccc(Nc3ccc4ncc(OCC5CCNCC5)nc4c3)cc2)cc1	XTT	7 days	EC50	880 nM
NCCNC(=O)c1ccc(-c2nc3ccc4[nH]ncc4c3c3c2CCCC3)cc1	resazurin	72 h	GI50	480 nM
Nc1cccc(-c2ccc3ncc(OCC4CCNCC4)nc3c2)c1	XTT	7 days	EC50	≥ 28000 nM
O=C(NO)c1ccc(Cn2cnc3c(Nc4cccc([N+](=O)[O-])c4)ncnc32)cc1	MTT	72 h	IC50	280 nM
O=C(NCCN1CCCC1)c1ccc(-c2nc3ccc4[nH]ncc4c3c3c2CCCC3)c(F)c1	resazurin	72 h	GI50	208 nM
c1cc(N2CCCC2)ccc1-c1cc2ncc(OCC3CCNCC3)nc2cc1-c1ccc(N2CCCC2)cc1	XTT	7 days	EC50	1900 nM
Nc1ccccc1NC(=O)c1ccc(Cn2cnc3c(Nc4ccc(Br)cc4F)ncnc32)cc1	MTT	72 h	IC50	280 nM
